Reference: ChEMBL document CHEMBL1127597, “Oxadiazoles as ester bioisosteric replacements in compounds related to disoxaril. Antirhinovirus activity” (1994)
≈ marks a conversion by molar mass, not a printed value. Calls of active or inactive are those of the source. No cut-off for these calls is given here.

Tested on: Human rhinovirus sp.
Assay: In vitro concentration required to inhibit 80 percent of human rhinovirus 15 serotypes was determined by TCID50 assay;c= inactive against majority of serotypes
Type: functional, organism-based
Method in brief: (§1)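 HeLa monolayers were infected with a virus dilution giving 80-100% CPE in 3 days without drug. Compound was serially diluted in 10 2-fold steps onto the infected cells and incubated 3 days at 33 °C in 2.5% CO2. Cells were fixed with 5% glutaraldehyde and stained with 0.25% crystal violet.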

| Compound | MIC80 |
| --- | --- |
| Cc1cc(CCCOc2c(C)cc(-c3noc(C(C)O)n3)cc2C)on1 (centres undefined) | inactive |
| Cc1cc(CCCOc2c(C)cc(-c3noc(O)n3)cc2C)on1 | inactive |
| Cc1cc(CCCOc2c(C)cc(-c3ncon3)cc2C)on1 | inactive |

Tested on: Human rhinovirus sp.
Assay: In vitro concentration required to inhibit 80 percent of human rhinovirus 15 serotypes was determined by TCID50 assay
Type: functional
Method in brief: as §1

| Compound | MIC80 [µM] |
| --- | --- |
| COCc1nc(-c2cc(C)c(OCCCc3cc(C)no3)c(C)c2)no1 | 0.43 (≈ 0.154 µg/mL) |
| CCc1cc(CCCOc2c(Cl)cc(-c3noc(C)n3)cc2Cl)on1 | 0.22 (≈ 0.0841 µg/mL) |
| CCc1cc(CCCOc2c(C)cc(-c3noc(C)n3)cc2C)on1 | 0.26 (≈ 0.0888 µg/mL) |
| CCc1cc(CCCOc2c(C)cc(-c3noc(CC)n3)cc2C)on1 | 0.4 (≈ 0.142 µg/mL) |
| COCc1cc(CCCOc2c(C)cc(-c3noc(C)n3)cc2C)on1 | 0.22 (≈ 0.0786 µg/mL) |
| COCCc1cc(CCCOc2c(C)cc(-c3noc(C)n3)cc2C)on1 | 0.24 (≈ 0.0891 µg/mL) |
| Cc1cc(CCCOc2c(C)cc(-c3noc(C4CC4)n3)cc2C)on1 | 0.54 (≈ 0.191 µg/mL) |
| Cc1nc(-c2cc(C)c(OCCCc3cc(CO)no3)c(C)c2)no1 | 0.73 (≈ 0.251 µg/mL) |
| CCc1cc(CCCOc2c(C)cc(-c3ncon3)cc2C)on1 | 3.2 (≈ 1.05 µg/mL) |
| Cc1cc(CCCOc2c(Cl)cc(-c3noc(C)n3)cc2Cl)on1 | 0.19 (≈ 0.07 µg/mL) |
| Cc1nc(-c2cc(C)c(OCCCc3cc(C4CC4)no3)c(C)c2)no1 | 0.2 (≈ 0.0707 µg/mL) |
| Cc1cc(CCCOc2c(C)cc(-c3noc(C)n3)cc2C)on1 | 0.26 (≈ 0.0851 µg/mL) |
| Cc1nc(-c2cc(C)c(OCCCc3cc(CS(C)(=O)=O)no3)c(C)c2)no1 | 0.77 (≈ 0.312 µg/mL) |
| CCOCc1cc(CCCOc2c(C)cc(-c3noc(C)n3)cc2C)on1 | 0.19 (≈ 0.0706 µg/mL) |
| COc1nc(-c2cc(C)c(OCCCc3cc(C)no3)c(C)c2)no1 | 0.39 (≈ 0.134 µg/mL) |
| CNc1nc(-c2cc(C)c(OCCCc3cc(C)no3)c(C)c2)no1 | 0.95 (≈ 0.325 µg/mL) |

| Compound | MIC80 [µM] |
| --- | --- |
| Cc1cc(CCCOc2c(C)cc(-c3nnc(C)o3)cc2C)on1 | 3.7 (≈ 1.21 µg/mL) |
| Cc1nc(-c2cc(C)c(OCCCc3cc(C[S+](C)[O-])no3)c(C)c2)no1 (centres undefined) | 1 (≈ 0.389 µg/mL) |
| CCCc1cc(CCCOc2c(C)cc(-c3noc(C)n3)cc2C)on1 | 0.21 (≈ 0.0746 µg/mL) |
| Cc1cc(CCCOc2c(C)cc(-c3noc(N(C)C)n3)cc2C)on1 | 0.8 (≈ 0.285 µg/mL) |
| COCc1cc(CCCOc2c(Cl)cc(-c3noc(C)n3)cc2Cl)on1 | 0.18 (≈ 0.0717 µg/mL) |
| Cc1cc(CCCOc2c(C)cc(-c3noc(CO)n3)cc2C)on1 | 3.6 (≈ 1.24 µg/mL) |
| CCc1nc(-c2cc(C)c(OCCCc3cc(C)no3)c(C)c2)no1 | 0.32 (≈ 0.109 µg/mL) |
| CSCc1cc(CCCOc2c(C)cc(-c3noc(C)n3)cc2C)on1 | 0.32 (≈ 0.12 µg/mL) |
| Cc1cc(CCCOc2c(C)cc(-c3noc(C(C)C)n3)cc2C)on1 | 0.93 (≈ 0.331 µg/mL) |
| Cc1nc(-c2cc(C)c(OCCCc3cc(CCO)no3)c(C)c2)no1 | 1.5 (≈ 0.536 µg/mL) |
| Cc1cc(CCCOc2c(C)cc(-c3nnn(C)n3)cc2C)on1 | 0.71 (≈ 0.232 µg/mL) |
| CCc1nc(-c2cc(C)c(OCCCc3cc(COC)no3)c(C)c2)no1 | 0.21 (≈ 0.078 µg/mL) |
| CCCc1nc(-c2cc(C)c(OCCCc3cc(C)no3)c(C)c2)no1 | 0.79 (≈ 0.281 µg/mL) |
| CCOc1nc(-c2cc(C)c(OCCCc3cc(C)no3)c(C)c2)no1 | 0.23 (≈ 0.0822 µg/mL) |
| Cc1cc(CCCOc2c(C)cc(-c3nc(C)no3)cc2C)on1 | 0.73 (≈ 0.239 µg/mL) |
| Cc1cc(CCCCCOc2c(Cl)cc(C3=NCCO3)cc2Cl)on1 [WIN-54954] | 0.9 (≈ 0.345 µg/mL) |

Tested on: Human rhinovirus sp.
Assay: In vitro concentration required to inhibit 80 percent of human rhinovirus 15 serotypes was determined by TCID50 assay;c inactive against majority of serotypes
Type: functional, organism-based
Method in brief: as §1

| Compound | MIC80 |
| --- | --- |
| CC(=O)Nc1nc(-c2cc(C)c(OCCCc3cc(C)no3)c(C)c2)no1 | inactive |
| Cc1cc(CCCOc2c(C)cc(-c3noc(N)n3)cc2C)on1 | inactive |
| Cc1cc(CCCOc2c(C)cc(-c3noc(S)n3)cc2C)on1 | inactive |

Tested on: Human rhinovirus sp.
Assay: In vitro concentration required to inhibit 80 percent of human rhinovirus 54 serotypes was determined by TCID50 assay
Type: functional

| Compound | MIC80 [µM] |
| --- | --- |
| CCc1cc(CCCOc2c(Cl)cc(-c3noc(C)n3)cc2Cl)on1 | 0.23 (≈ 0.0879 µg/mL) |
| COCc1cc(CCCOc2c(C)cc(-c3noc(C)n3)cc2C)on1 | 0.45 (≈ 0.161 µg/mL) |
| Cc1cc(CCCOc2c(Cl)cc(-c3noc(C)n3)cc2Cl)on1 | 0.3 (≈ 0.11 µg/mL) |
| Cc1cc(CCCOc2c(C)cc(-c3noc(C)n3)cc2C)on1 | 0.3 (≈ 0.0982 µg/mL) |
| CCCc1cc(CCCOc2c(C)cc(-c3noc(C)n3)cc2C)on1 | 0.26 (≈ 0.0924 µg/mL) |
| COCc1cc(CCCOc2c(Cl)cc(-c3noc(C)n3)cc2Cl)on1 | 0.19 (≈ 0.0757 µg/mL) |
